Measured values as given in ChEMBL document CHEMBL5634103 (Eur J Med Chem, 2023).

Tests used:
Homo sapiens = species: Homo sapiens; assay: Selectivity ratio of Ki for displacement of [125I]IABN from human D2L receptor expressed in HEK cells to Ki for displacement of [125I]IABN from human D3R expressed in HEK cells; type: cell-based
How it was run: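 20 µM (+)-butaclamol defines nonspecific binding. Inhibitor over 5 log units, two points per decade, triplicates. Gamma counting. Single-site IC50 converted to Ki (Cheng–Prusoff), ≥3 experiments. Ratio is D2 Ki/D3 Ki.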

D(2) dopamine receptor [1] = target: T1, D(2) dopamine receptor (Homo sapiens, UniProt P14416); assay: Displacement of [125I]IABN from human D2L receptor expressed in HEK cells measured after 60 mins by gamma counting method; type: cell-based
D(3) dopamine receptor [2] = target: T2, D(3) dopamine receptor (Homo sapiens, UniProt P35462); assay: Displacement of [125I]IABN from human D3 receptor expressed in HEK cells measured after 60 mins by gamma counting method; type: cell-based
D(3) dopamine receptor [3] = target: T2, D(3) dopamine receptor; assay: Binding affinity to human D3 receptor expressed in CHO-K1 cells assessed as inhibition of dopamine-induced beta-arrestin recruitment preincubated for 30 mins followed by dopamine addition and measured after 90 mins by pathhunter assay
D(2) dopamine receptor [4] = target: T1, D(2) dopamine receptor; assay: Binding affinity to D2 receptor (unknown origin)

T2 sequence (P35462 whole entry): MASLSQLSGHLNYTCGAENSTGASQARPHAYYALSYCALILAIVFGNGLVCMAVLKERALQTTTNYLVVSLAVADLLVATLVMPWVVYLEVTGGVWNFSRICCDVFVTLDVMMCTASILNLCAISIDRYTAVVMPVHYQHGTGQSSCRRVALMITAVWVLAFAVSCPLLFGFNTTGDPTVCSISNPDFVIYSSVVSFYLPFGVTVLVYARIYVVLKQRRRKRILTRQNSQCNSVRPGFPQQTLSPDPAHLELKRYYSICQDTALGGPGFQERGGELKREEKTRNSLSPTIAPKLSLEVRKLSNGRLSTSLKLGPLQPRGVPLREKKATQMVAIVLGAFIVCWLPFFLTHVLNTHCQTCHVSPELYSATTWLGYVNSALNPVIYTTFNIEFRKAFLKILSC
T1 sequence (P14416 whole entry): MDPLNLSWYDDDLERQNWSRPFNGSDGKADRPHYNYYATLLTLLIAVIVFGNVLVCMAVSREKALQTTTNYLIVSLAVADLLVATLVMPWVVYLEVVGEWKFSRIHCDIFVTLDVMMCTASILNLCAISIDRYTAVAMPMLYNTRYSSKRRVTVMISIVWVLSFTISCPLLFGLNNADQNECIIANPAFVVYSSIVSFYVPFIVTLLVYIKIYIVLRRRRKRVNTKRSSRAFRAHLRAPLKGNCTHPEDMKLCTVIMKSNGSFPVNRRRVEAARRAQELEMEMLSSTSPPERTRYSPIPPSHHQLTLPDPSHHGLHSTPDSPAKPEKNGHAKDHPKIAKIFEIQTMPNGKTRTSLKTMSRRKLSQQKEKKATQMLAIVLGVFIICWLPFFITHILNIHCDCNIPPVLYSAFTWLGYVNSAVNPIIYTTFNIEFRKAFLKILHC

Row | SMILES | Ratio Ki (Homo sapiens) | Ki (D(2) dopamine receptor [1]) [nM] | Ki (D(3) dopamine receptor [2]) [nM] | IC50 (D(3) dopamine receptor [3]) [nM] | Ki (D(2) dopamine receptor [4]) [nM]
1 | C=CCN1CC[C@H](OCCCN)[C@H]1CNC(=O)c1cc(CCCF)cc(OC)c1OC | 3.5 | 21.4 | 6.2 |  | 
2 | C=CCN1C[C@H](OCCCO)C[C@H]1CNC(=O)c1cc(CCCF)cc(OC)c1OC | 1.9 | 14.2 | 7.3 |  | 
3 | C=CCN1C[C@H](OCCO)C[C@H]1CNC(=O)c1cc(CCCF)cc(OC)c1OC | 3.5 | 8.4 | 2.4 |  | 
4 | C=CCN1CC[C@H](OCc2ccccc2)[C@H]1CNC(=O)c1cc(CCCF)cc(OC)c1OC | 2.5 | 7.3 | 2.9 |  | 
5 | C=CCN1C[C@H](OC(=O)NCCc2ccccc2)C[C@H]1CNC(=O)c1cc(CCCF)cc(OC)c1OC | 2.3 | 30 | 12.8 |  | 
6 | C=CCN1C[C@H](OC(=O)Nc2ccccc2C)C[C@H]1CNC(=O)c1cc(CCCF)cc(OC)c1OC | 1.5 | 12.6 | 8.4 |  | 
7 | C=CCN1C[C@H](OCCCN)C[C@@H]1CNC(=O)c1cc(CCCF)cc(OC)c1OC | 1.2 | 2350 | 1950 |  | 
8 | C=CCN1C[C@H](OC(=O)Nc2ccccc2)C[C@H]1CNC(=O)c1cc(CCCF)cc(OC)c1OC | 2 | 29.2 | 14.6 |  | 
9 | C=CCN1C[C@H](OCc2ccc(C(F)(F)F)cc2)C[C@H]1CNC(=O)c1cc(CCCF)cc(OC)c1OC | 1.4 | 32.1 | 23.7 |  | 
10 | C=CCN1C[C@H](OCCCN)C[C@H]1CNC(=O)c1cc(CCCF)cc(OC)c1OC | 2.2 | 18.6 | 8.4 | 1.3 | 
11 | C=CCN1C[C@H](OC(=O)Nc2ccc(-c3ccsc3)cc2)C[C@H]1CNC(=O)c1cc(CCCF)cc(OC)c1OC | 3.7 | 28.8 | 7.7 | 169 | 
12 | C=CCN1C[C@@H](OC(=O)Nc2ccc(-c3ccsc3)cc2)C[C@H]1CNC(=O)c1cc(CCCF)cc(OC)c1OC | 16.5 | 9690 |  |  | 
13 | C=CCN1C[C@H](OC(=O)Nc2ccc(-c3ccccn3)cc2)C[C@H]1CNC(=O)c1cc(CCCF)cc(OC)c1OC | 1.4 | 22.4 | 15.8 | 79.2 | 
14 | C=CCN1C[C@H](OCc2cccnc2)C[C@H]1CNC(=O)c1cc(CCCF)cc(OC)c1OC | 1.5 | 2.5 | 1.7 |  | 
15 | CCN1C[C@H](OC(=O)Nc2ccc(-c3ccsc3)cc2)C[C@H]1CNC(=O)c1cc(CCCF)cc(OC)c1OC | 3.8 | 16.2 | 4.3 | 62.7 | 
16 | C=CCN1C[C@H](OC(=O)NCc2ccccc2)C[C@H]1CNC(=O)c1cc(CCCF)cc(OC)c1OC | 1.6 | 10.1 | 6.2 |  | 
17 | C=CCN1C[C@H](OCc2ccccc2)C[C@H]1CNC(=O)c1cc(CCCF)cc(OC)c1OC |  |  | 9.5 |  | 

Row | SMILES | Ratio Ki (Homo sapiens) | Ki (D(2) dopamine receptor [1]) [nM] | Ki (D(3) dopamine receptor [2]) [nM] | IC50 (D(3) dopamine receptor [3]) [nM] | Ki (D(2) dopamine receptor [4]) [nM]
18 | C=CCN1C[C@H](OC(=O)Nc2cccnc2)C[C@H]1CNC(=O)c1cc(CCCF)cc(OC)c1OC | 2.2 | 8.3 | 3.7 |  | 
19 | CCN1C[C@H](OCCCN)C[C@H]1CNC(=O)c1cc(CCCF)cc(OC)c1OC | 2.1 | 2.9 | 1.4 | 3.3 | 
20 | C=CCN1C[C@H](OC(=O)Nc2ccsc2)C[C@H]1CNC(=O)c1cc(CCCF)cc(OC)c1OC | 1.3 | 7.7 | 6.1 |  | 
21 | C=CCN1C[C@H](OC(=O)Nc2ccccn2)C[C@H]1CNC(=O)c1cc(CCCF)cc(OC)c1OC | 2.4 | 10.1 | 4.1 |  | 
22 | C=CCN1C[C@H](OCCCCN)C[C@H]1CNC(=O)c1cc(CCCF)cc(OC)c1OC | 1.4 | 2.2 | 1.5 |  | 
23 | C=CCN1C[C@H](OCc2ccncc2)C[C@H]1CNC(=O)c1cc(CCCF)cc(OC)c1OC | 1.7 | 7 | 4 |  | 
24 | C=CCN1C[C@H](OCc2ccc(F)cc2)C[C@H]1CNC(=O)c1cc(CCCF)cc(OC)c1OC | 2 | 9.5 | 4.7 |  | 
25 | C=CCN1C[C@H](OCCN)C[C@H]1CNC(=O)c1cc(CCCF)cc(OC)c1OC | 11.3 | 107 | 9.5 | 11 | 
26 | C=CCN1C[C@H](OCCCNC(=O)c2ccc(-c3ccsc3)cc2)C[C@H]1CNC(=O)c1cc(CCCF)cc(OC)c1OC | 3.2 | 13.4 | 4.2 | 8.1 | 
27 | C=CCN1C[C@H](OC(=O)Nc2ccoc2)C[C@H]1CNC(=O)c1cc(CCCF)cc(OC)c1OC | 0.6 | 8.3 | 15 |  | 
28 | C=CCN1C[C@@H](OC(=O)Nc2ccc(-c3ccsc3)cc2)C[C@@H]1CNC(=O)c1cc(CCCF)cc(OC)c1OC | 6.7 | 189 |  |  | 
29 | C=CCO[C@@H]1C[C@@H](CNC(=O)c2cc(CCCF)cc(OC)c2OC)N(CC=C)C1 | 2.8 | 7.4 | 2.6 |  | 
30 | C=CCN1C[C@H](OC(=O)Nc2cc(C)ccc2OC)C[C@H]1CNC(=O)c1cc(CCCF)cc(OC)c1OC | 1.5 | 18.7 | 12.5 |  | 
31 | C=CCN1CCC[C@H]1CNC(=O)c1cc(CCCF)cc(OC)c1OC [FALLYPRIDE] |  |  |  |  | 0.02
32 | C=CCN1C[C@H](OC(=O)Nc2cccc(N(C)C)c2)C[C@H]1CNC(=O)c1cc(CCCF)cc(OC)c1OC | 1.3 | 14 | 10.6 |  | 
33 | C=CCN1C[C@H](OC(=O)Nc2ccc(-c3ccsc3)cc2)C[C@@H]1CNC(=O)c1cc(CCCF)cc(OC)c1OC | > 6 | > 41000 | 6790 |  | 
